Source: ChEMBL document CHEMBL1926614, “Substituted thiazoles V. synthesis and antitumor activity of novel thiazolo[2,3-b]quinazoline and pyrido[4,3-d]thiazolo[3,2-a]pyrimidine analogues” (2012)
Activity calls are given as the source filed them. The rule behind the calls is not given here.

Tests used:
Type in all cases: functional
[1] = Cytotoxicity against human CNS cancer cells after 48 hrs by coulter counting; settings: Cancer cell lines
Method in brief: (§1)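 NCI 60-cell-line panel covering nine tumour subpanels, tested over a 5-log dose range. Compounds were dissolved in DMSO and diluted in phosphate-buffered saline to a final DMSO below 1%. Wells held 6 × 10⁴ cells/ml and were run in duplicate. Controls contained PBS and DMSO at matching dilutions. Incubation was at 37 °C in humidified 5% CO₂. GI₅₀, TGI and LC₅₀ were reported.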

[2] = Cytotoxicity against human renal cancer cells after 48 hrs by coulter counting; settings: Cancer cell lines; method in brief: as §1
[3] = Cytotoxicity against human ovarian cancer cells after 48 hrs by coulter counting; settings: Cancer cell lines; method in brief: as §1
[4] = Cytotoxicity against human prostate cancer cells after 48 hrs by coulter counting; settings: Cancer cell lines; method in brief: as §1
[5] = Cytotoxicity against human breast cancer cells after 48 hrs by coulter counting; settings: Cancer cell lines; method in brief: as §1
[6] = test system: NSCLC; assay: Cytotoxicity against human NSCLC cells after 48 hrs by coulter counting; method in brief: as §1
[7] = test system: UACC-257; assay: Growth inhibition of human UACC257 cells at 10 uM after 48 hrs by coulter counting
Method in brief: (§2)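 Single-dose screen in the NCI 60 human tumor cell line panel (nine subpanels). Compounds dissolved in DMSO and diluted in phosphate buffered saline, keeping final DMSO below 1%. Added in duplicate wells to cells at 6 × 10⁴ cells/ml. Controls held PBS and DMSO at matching dilutions. Incubated at 37 °C, humidified, 5% CO₂. Reported as percent growth of treated cells.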

[8] = test system: UACC-62; assay: Growth inhibition of human UACC62 cells at 10 uM after 48 hrs by coulter counting; method in brief: as §2
[9] = test system: SF-539; assay: Growth inhibition of human SF539 cells at 10 uM after 48 hrs by coulter counting; settings: SF-539, 48 h, read-out: GI
Method in brief: (§3)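 Single-dose primary screen across the full NCI 60-cell-line panel. Stocks were made in DMSO and diluted in PBS to a final DMSO below 1%. Cultures at 6 × 10⁴ cells/ml were run in duplicate wells alongside PBS/DMSO vehicle controls at 37 °C in humidified 5% CO₂. Data were expressed as percent growth of treated cells.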

[10] = test system: CCRF-CEM; assay: Growth inhibition of human CCRF-CEM cells at 10 uM after 48 hrs by coulter counting; settings: read-out: GI; method in brief: as §3
[11] = test system: HL-60(TB); assay: Growth inhibition of human HL-60(TB) cells at 10 uM after 48 hrs by coulter counting
Method in brief: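 Test compound was dissolved in DMSO and diluted in phosphate-buffered saline to a final DMSO level below 1%. Dilutions were plated in duplicate with cell culture at 6 × 10⁴ cells/ml. Vehicle controls held PBS and DMSO at matching dilutions. Incubation was at 37 °C, humidified, under 5% CO₂. Data were reported as percent growth of treated cells.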

[12] = test system: K562; assay: Growth inhibition of human K562 cells at 10 uM after 48 hrs by coulter counting; method in brief: as §3
[13] = test system: MOLT-4; assay: Growth inhibition of human MOLT4 cells at 10 uM after 48 hrs by coulter counting; method in brief: as §3
[14] = test system: RPMI-8226; assay: Growth inhibition of human RPMI8226 cells at 10 uM after 48 hrs by coulter counting; method in brief: as §3
[15] = test system: SR; assay: Growth inhibition of human SR cells at 10 uM after 48 hrs by coulter counting; method in brief: as §2
[16] = test system: A549; assay: Growth inhibition of human A549 cells at 10 uM after 48 hrs by coulter counting; method in brief: as §3
[17] = test system: EKVX; assay: Growth inhibition of human EKVX cells at 10 uM after 48 hrs by coulter counting; method in brief: as §3
[18] = test system: HOP-62; assay: Growth inhibition of human HOP62 cells at 10 uM after 48 hrs by coulter counting; method in brief: as §3
[19] = test system: NCI-H226; assay: Growth inhibition of human NCI-H226 cells at 10 uM after 48 hrs by coulter counting; method in brief: as §3
[20] = test system: NCI-H23; assay: Growth inhibition of human NCI-H23 cells at 10 uM after 48 hrs by coulter counting; method in brief: as §3
[21] = Growth inhibition of human NCI-322M cells at 10 uM after 48 hrs by coulter counting; settings: read-out: GI; method in brief: as §3
[22] = test system: NCI-H460; assay: Growth inhibition of human NCI-H460 cells at 10 uM after 48 hrs by coulter counting; method in brief: as §3
[23] = test system: NCI-H522; assay: Growth inhibition of human NCI-H522 cells at 10 uM after 48 hrs by coulter counting; method in brief: as §3
[24] = test system: HCT-116; assay: Growth inhibition of human HCT116 cells at 10 uM after 48 hrs by coulter counting; method in brief: as §3
[25] = test system: HCC 2998; assay: Growth inhibition of human HCC2998 cells at 10 uM after 48 hrs by coulter counting; method in brief: as §3
[26] = test system: HT-29; assay: Growth inhibition of human HT-29 cells at 10 uM after 48 hrs by coulter counting; method in brief: as §3
[27] = test system: KM12; assay: Growth inhibition of human KM12 cells at 10 uM after 48 hrs by coulter counting; method in brief: as §3
[28] = test system: SF-268; assay: Growth inhibition of human SF268 cells at 10 uM after 48 hrs by coulter counting; settings: SF-268, 48 h, read-out: GI; method in brief: as §3
[29] = test system: SF-295; assay: Growth inhibition of human SF295 cells at 10 uM after 48 hrs by coulter counting; method in brief: as §3
[30] = test system: SNB-19; assay: Growth inhibition of human SNB19 cells at 10 uM after 48 hrs by coulter counting; settings: SNB-19, 48 h, read-out: GI; method in brief: as §3
[31] = test system: SNB-75; assay: Growth inhibition of human SNB75 cells at 10 uM after 48 hrs by coulter counting; settings: SNB-75, 48 h, read-out: GI; method in brief: as §3
[32] = test system: U-251; assay: Growth inhibition of human U251 cells at 10 uM after 48 hrs by coulter counting; method in brief: as §2
[33] = test system: LOX IMVI; assay: Growth inhibition of human LOXIMVI cells at 10 uM after 48 hrs by coulter counting; method in brief: as §3
[34] = test system: M14; assay: Growth inhibition of human M14 cells at 10 uM after 48 hrs by coulter counting; method in brief: as §3
[35] = test system: MDA-MB-435; assay: Growth inhibition of human MDA-MB-435 cells at 10 uM after 48 hrs by coulter counting; method in brief: as §3
[36] = test system: SK-MEL-2; assay: Growth inhibition of human SK-MEL-2 cells at 10 uM after 48 hrs by coulter counting; method in brief: as §3
[37] = test system: SK-MEL-28; assay: Growth inhibition of human SK-MEL-28 cells at 10 uM after 48 hrs by coulter counting; settings: SK-MEL-28, 48 h, read-out: GI; method in brief: as §3
[38] = test system: SK-MEL-5; assay: Growth inhibition of human SK-MEL-5 cells at 10 uM after 48 hrs by coulter counting; method in brief: as §3
[39] = test system: IGROV-1; assay: Growth inhibition of human IGROV1 cells at 10 uM after 48 hrs by coulter counting; method in brief: as §3
[40] = test system: OVCAR-4; assay: Growth inhibition of human OVCAR4 cells at 10 uM after 48 hrs by coulter counting; settings: OVCAR-4, 48 h, read-out: GI; method in brief: as §3
[41] = test system: NCI/ADR-RES; assay: Growth inhibition of human NCI/ADR-RES cells at 10 uM after 48 hrs by coulter counting; settings: read-out: GI; method in brief: as §3
[42] = test system: A498; assay: Growth inhibition of human A498 cells at 10 uM after 48 hrs by coulter counting; method in brief: as §3
[43] = test system: ACHN; assay: Growth inhibition of human ACHN cells at 10 uM after 48 hrs by coulter counting; method in brief: as §3
[44] = test system: CAKI-1; assay: Growth inhibition of human Caki1 cells at 10 uM after 48 hrs by coulter counting; method in brief: as §3
[45] = test system: UO-31; assay: Growth inhibition of human UO31 cells at 10 uM after 48 hrs by coulter counting; method in brief: as §2
[46] = test system: DU-145; assay: Growth inhibition of human DU145 cells at 10 uM after 48 hrs by coulter counting; method in brief: as §3
[47] = test system: MCF7; assay: Growth inhibition of human MCF7 cells at 10 uM after 48 hrs by coulter counting; settings: MCF7, 48 h, read-out: GI; method in brief: as §3
[48] = test system: BT-549; assay: Growth inhibition of human BT549 cells at 10 uM after 48 hrs by coulter counting; method in brief: as §3
[49] = test system: T47D; assay: Growth inhibition of human T47D cells at 10 uM after 48 hrs by coulter counting; settings: read-out: GI; method in brief: as §2
[50] = Cytotoxicity against human leukemia cells after 48 hrs by coulter counting; settings: Leukemia cell; method in brief: as §1
[51] = Cytotoxicity against human colon cancer cells after 48 hrs by coulter counting; settings: Cancer cell lines; method in brief: as §1
[52] = read-out: LC50 (the source's name)

SMILES: COc1cc(/C=C2\CCCC3=C2N=C2SC=CN2C3c2cc(OC)c(OC)c(OC)c2)cc(OC)c1OC (stereo not given)
- GI50 [1]: 47.8 µM
- LC50 [1]: > 100 µM
- TGI [1]: > 100 µM
- GI50 [2]: 1.8 µM
- LC50 (concentration giving 50% net cell kill) [2]: > 100 µM
- TGI [2]: > 100 µM
- GI50 [3]: 1.9 µM
- TGI [3]: > 100 µM
- CC50 [3, 52]: > 100 µM
- GI50 [4]: 2 µM
- LC50 (concentration killing 50% of cells) [4]: > 100 µM
- TGI [4]: > 100 µM
- GI50 [5]: 2.2 µM
- TGI [5]: > 100 µM
- CC50 [5, 52]: > 100 µM
- GI50 [6]: 2.3 µM
- TGI [6]: > 100 µM
- CC50 [6, 52]: > 100 µM
- growth inhibition (GI) [7]: Active
- growth inhibition (GI) [8]: Active
- inhibition of growth at 10 µM [9]: 91.3%
- inhibition of growth at 10 µM [10]: 94.1%
- growth inhibition (GI) [11]: Active
- growth inhibition (GI) [12]: Active
- growth inhibition (GI) [13]: Active
- growth inhibition (GI) [14]: Active
- growth inhibition (GI) [15]: Active
- growth inhibition (GI) [16]: Active
- growth inhibition (GI) [17]: Active
- growth inhibition (GI) [18]: Active
- growth inhibition (GI) [19]: Active
- growth inhibition (GI) [20]: Active
- inhibition of growth at 10 µM [21]: 99.5%
- growth inhibition (GI) [22]: Active
- growth inhibition (GI) [23]: Active
- growth inhibition (GI) [24]: Active
- growth inhibition (GI) [25]: Active
- growth inhibition (GI) [26]: Active
- growth inhibition (GI) [27]: Active
- inhibition of growth at 10 µM [28]: 95%
- growth inhibition (GI) [29]: Active
- inhibition of growth at 10 µM [30]: 79%
- inhibition of growth at 10 µM [31]: 65%
- growth inhibition (GI) [32]: Active
- growth inhibition (GI) [33]: Active
- growth inhibition (GI) [34]: Active
- growth inhibition (GI) [35]: Active
- growth inhibition (GI) [36]: Active
- inhibition of growth at 10 µM [37]: 89.7%
- growth inhibition (GI) [38]: Active
- growth inhibition (GI) [39]: Active
- inhibition of growth at 10 µM [40]: 79.5%
- inhibition of growth at 10 µM [41]: 90.5%
- growth inhibition (GI) [42]: Active
- growth inhibition (GI) [43]: Active
- growth inhibition (GI) [44]: Active
- growth inhibition (GI) [45]: Active
- growth inhibition (GI) [46]: Active
- inhibition of growth at 10 µM [47]: 76%
- growth inhibition (GI) [48]: Active
- inhibition of growth at 10 µM [49]: 69%
- GI50 [50]: 2 µM
- TGI [50]: > 100 µM
- CC50 [50, 52]: > 100 µM
- GI50 [51]: 1.6 µM
